# High-throughput results (PubChem BioAssay)
# FXIIa inh = inhibitors of human coagulation factor XIIa; hit rate 0.2% among 33,000; inhibition, % at 10 µM; purified human FXIIa, AMC substrate fluorescence, 2 h; P00748; in the data active = inhibition above about 30%
# Yeast tox = Inhibitors of S. cerevisiae growth, toxicity; S. cerevisiae wild-type growth, A595 turbidity, 16 h; growth inhibition, % at 25 µM (by protocol); hit rate 0.3% among 30,000;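 active = mutant and wild-type yeast strains alike exhibit over 30% growth inhibition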
#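 Incubation: 16 h growth with compound, 30 °C; Material: S. cerevisiae wild-type or eIF2Bepsilon-R284H mutant strain; Signal: turbidity measured as absorbance at 595 nm; Medium: YPD yeast growth medium; Measure: growth inhibition (%) versus cell controls and blanks; Doses: 25 µM single dose.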
# FXIa single inh = blocks human coagulation factor XIa activity. purified human FXIa, fluorogenic AMC substrate cleavage. inhibition, % at 10 µM. hit rate 0.3% among 33,000. AID 687;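 active = inhibition above 40% in the primary screen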
# Target sequence (P03951 19-387 limits assumed): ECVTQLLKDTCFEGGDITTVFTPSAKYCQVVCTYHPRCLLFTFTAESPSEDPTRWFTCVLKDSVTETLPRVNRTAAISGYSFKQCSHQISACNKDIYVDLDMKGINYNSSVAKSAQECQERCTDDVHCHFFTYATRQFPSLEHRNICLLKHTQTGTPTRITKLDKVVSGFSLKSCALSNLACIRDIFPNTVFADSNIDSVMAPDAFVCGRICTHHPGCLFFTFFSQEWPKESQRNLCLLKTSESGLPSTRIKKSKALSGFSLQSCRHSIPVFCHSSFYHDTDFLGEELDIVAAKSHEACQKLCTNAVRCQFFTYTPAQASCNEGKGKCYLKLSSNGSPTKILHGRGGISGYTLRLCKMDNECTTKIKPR
# Target sequence (P03951 388-625 limits assumed): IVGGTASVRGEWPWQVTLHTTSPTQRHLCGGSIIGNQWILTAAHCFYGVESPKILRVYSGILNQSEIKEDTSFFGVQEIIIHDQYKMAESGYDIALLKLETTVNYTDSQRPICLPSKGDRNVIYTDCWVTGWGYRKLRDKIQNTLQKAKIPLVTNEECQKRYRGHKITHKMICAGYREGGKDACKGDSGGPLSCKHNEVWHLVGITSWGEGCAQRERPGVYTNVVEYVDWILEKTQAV
# A number is an active result; – = inactive; · = not tested or not shown. Compounds with a hit are over-represented: about 0.37% of the library has one in this group of screens.
SMILES,FXIIa inh,Yeast tox,FXIa single inh
CCC(=O)OCCNc1cc(Sc2nc3ccccc3s2)c2nonc2c1[N+](=O)[O-],–,52.4,–
CC(C)c1nc2ccc(NC(=O)C3CCCCC3)cc2[nH]1,–,–,104.4
Cn1c(C(=O)OC(C(=O)NCc2ccco2)c2ccncc2)cc2sccc21 (stereo not given),–,–,–
CC(Sc1ccc2ccccc2n1)C(=O)O (stereo not given),–,–,–
Cc1cc(C)nc(SC2=CS(=O)(=O)c3ccccc32)n1,–,·,–
COc1ccc(CCNC(=O)COC(=O)c2cnc(C)cn2)cc1,–,·,–
Cc1cnc(C(=O)OCC(=O)NCc2ccccc2)cn1,–,·,41.2
COc1ccc(CNC(=O)C(c2ccc(C)o2)N(C(=O)c2csnn2)c2ccc(C(C)C)cc2)cc1 (stereo not given),–,–,–
O=S1(=O)C=C(Sc2nnc(-c3ccccc3)o2)c2ccccc21,–,76.2,–
CC1=C(C#N)c2nc(N)c(C#N)c(C)c2/C1=C\c1ccccc1,–,53.2,–
O=C(CCNS(=O)(=O)c1cccs1)NCc1ccccc1,–,·,–
Cc1cc(C)c(S(=O)(=O)N2CCC(C(=O)NCc3ccc(Cl)cc3Cl)CC2)c(C)c1,–,82.3,–
COc1cc2[nH]c(=S)n(N(C(C)=O)C(C)=O)c(=O)c2cc1OC,–,–,–
CC(O)/C=C/c1ccc2ccccc2n1 (stereo not given),·,31.4,·
C=CCn1c(SCc2ccc(C#N)cc2)nnc1-c1ccc(C)cc1,–,–,–
COCCN=C1Sc2nc3c(C)cccc3cc2CN1Cc1ccco1,–,·,43.2
Cc1cccc2cc3c(nc12)SC(=NCC1CCCO1)N(Cc1ccco1)C3 (stereo not given),·,–,·
CCOc1ccc(C(Nc2ccc(C)cc2)P2(=O)OCCC(C)O2)cc1 (stereo not given),–,·,–
CC(C)(C)NC(=O)CSC(=Nc1ccc(F)cc1)NC#N,–,·,–
CC(C)C(=O)c1cn(CC(=O)N2CCCc3ccccc32)c2ccccc12,·,–,·
Cc1ccc(-c2csc3ncnc(N4CCN(C(=O)c5ccccc5)CC4)c23)cc1,–,·,–
CC(C)(Oc1ccc(Cl)cc1)C(=O)NCc1ccco1,·,–,·
CCOC(=O)N1CCN(CC(=O)Nc2ccc(C)cc2)CC1,–,·,–
CC(C)CNS(=O)(=O)c1ccc2c(c1)OCCO2,–,–,–
Cc1nc(N)c(C#N)c(-c2ccccc2)c1C,·,–,·
SMILES,FXIIa inh,Yeast tox,FXIa single inh
CCOC(=O)N1CCN(C/C(C)=C/c2ccccc2)CC1,31.0,–,–
CC(C)(Oc1ccc(Cl)cc1)C(=O)Nc1ccncc1,–,75.7,–
COc1cc2[nH]c(=S)n(C3CCCC3)c(=O)c2cc1OC,·,32.3,·
O=C(NCc1ccc(F)cc1)c1cnn2ccccc12,–,·,–
CC(C)CCOC(=O)C1C(c2ccccc2)C(C(=O)O)C1c1ccccc1 (stereo not given),–,–,–
CN(Cc1c(F)cccc1Cl)c1ccc(S(=O)(=O)N2CCOCC2)cn1,·,–,·
O=C(Oc1ccc2c(=O)c(Cl)coc2c1)c1cccnc1,–,·,58.8
O=S(=O)(/C=C/c1ccccc1)Oc1ccccc1,–,·,–
Cc1ccc(-c2csc(N3CCC(NS(=O)(=O)c4ccc5c(c4)OCCO5)CC3)n2)cc1,–,–,58.8
CCOc1ccc(S(=O)(=O)NCc2ccc(OC)cc2)c2cccnc12,–,–,62.0
O=C(Oc1cccc(Br)c1)c1cccnc1,·,–,·
Cc1cc(C(=O)CN2C(=O)NC(c3ccccc3)(c3ccccc3)C2=O)c(C)n1Cc1ccccc1,–,–,–
CN(CCOc1ccccc1)c1ccc(S(=O)(=O)N2CCCCC2)cn1,–,·,41.2
CCN(CC)c1nc(OCCNC(=O)Nc2ccccc2)nc(N(CC)CC)n1,–,–,–
COc1ccc(C(=O)c2ccc(N3CCN(C(=O)c4ccc(F)cc4)CC3)c(F)c2)cc1Br,–,·,–
O=C(Nc1ccc2nc(-c3ccccn3)[nH]c2c1)C1CCCCC1,–,–,–
Cc1ccc2c(c1)CCCN2C(=O)c1cc2ccccc2oc1=O,–,·,–
O=C(Nc1nc2n(n1)C(c1ccccc1)C=C(c1ccccc1)N2)c1ccco1 (stereo not given),–,–,–
O=C(Nc1nc2n(n1)C(c1ccc(Cl)cc1)CC(c1ccc(Cl)cc1)N2)c1ccco1 (stereo not given),45.9,·,–
CCN1N=C(c2ccccc2)Cn2c1nc1ccccc12,–,·,–
O=c1c(-c2ccco2)[n+]([O-])c2ccccc2n1OCc1ccccc1,–,·,–
CSc1ccccc1NC(=O)c1ccccc1N(Cc1ccccc1)S(C)(=O)=O,–,·,–
CCOc1ccc(S(=O)(=O)N2CCN(c3ccc(OC)cc3)CC2)c2cccnc12,·,–,·
CC(C)OC(=O)CSc1nc2ccccc2s1,–,–,–
CCS(=O)(=O)N1CCC(C(=O)NCc2ccc(F)cc2Cl)CC1,·,–,·
O=c1c(-c2cc3ccccc3o2)[n+]([O-])c2ccccc2n1OCc1ccccn1,–,–,40.2
